Screening results deposited in PubChem BioAssay by Sanford-Burnham Center for Chemical Genomics.
Compounds with a hit are over-represented: about 1.5% of the library has one in this group of screens.
APJ agonist = agonists of human apelin receptor APJ, primary screen, CHO-K1 cells, PathHunter beta-arrestin, luminescence; 0% DMSO wells, 100% apelin; activation, % at 20 µM; P35414; AID 2520, 2010; 330,000 tested, 0.11% active;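 active = activation more than six SD over the plate average, tested at 20 µM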
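Assay system: CHO-K1 APJ beta-arrestin complementation cell line / Compound: single test compound dose, 20 µM final, 1% DMSO / Times: overnight seeding, 90 min compound at 25 °C, 1 h detection / Technique: beta-gal luminescence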
CXCR6 block = CXCR6 receptor inhibitors, primary screen, cell-based, beta-arrestin, luminescence, CHO-K1 PathHunter, 1536-well. 360,000 tested, 0.36% active. AID 602244, 2012. inhibition, % at 20 µM. C-X-C chemokine receptor type 6 (Homo sapiens), O00574; in the data active = inhibition above about 34%, passing the limit was not always enough;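 note: antagonist mode with CXCL16 agonist at 10 nM final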
CCR6 antagonist = CCR6 receptor antagonists, primary screen, cell-based, CHO-K1, luminescence, beta-arrestin, uHTS; CHO-K1 CCR6 PathHunter beta-arrestin, CCL20-stimulated; 340,000 tested, 0.49% active; inhibition, % at 20 µM; C-C chemokine receptor type 6 (Homo sapiens), P51684;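 active = compounds whose inhibition of the agonist-driven luminescence signal at 20 µM reaches about 50%, limit read from the data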;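 note: cells stimulated with CCL20 at 14 nM final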
APJ antagonist = antagonists of human apelin receptor APJ, primary screen, CHO-K1 cells, beta-arrestin complementation, luminescence. inhibition, % at 20 µM. 330,000 tested, 0.32% active. AID 2521, 2010;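 active = inhibition above about 40% at 20 µM, limit read from the data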;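 note: cells challenged with 10 nM apelin-13 agonist together with compound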
EBI2 antag = EBI2 receptor antagonists, beta-arrestin recruitment, primary screen, cell-based, luminescence, 7a,25-OHC stimulation, uHTS; AID 651636, 2012; G-protein coupled receptor 183 (Homo sapiens), P32249; inhibition, % at 5 µM; 360,000 tested, 0.81% active; 7a,25-OHC stimulated; in the data active = inhibition above about 38%;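 note: enzyme fragment complementation signal reports receptor beta-arrestin coupling in cells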
Target sequence (P32249 whole entry, looked up, the tested form may be a part): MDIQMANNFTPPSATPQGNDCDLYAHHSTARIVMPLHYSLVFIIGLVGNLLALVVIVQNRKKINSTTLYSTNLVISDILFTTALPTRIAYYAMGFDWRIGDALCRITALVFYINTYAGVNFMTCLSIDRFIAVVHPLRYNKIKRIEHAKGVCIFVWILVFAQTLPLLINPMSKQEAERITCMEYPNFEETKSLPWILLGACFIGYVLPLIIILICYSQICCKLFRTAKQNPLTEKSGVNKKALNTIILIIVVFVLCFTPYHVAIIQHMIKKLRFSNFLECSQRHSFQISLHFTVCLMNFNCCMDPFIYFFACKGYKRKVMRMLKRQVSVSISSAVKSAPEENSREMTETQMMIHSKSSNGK
EBI2 conf = EBI2 antagonist hit retest, beta-arrestin, confirmation, cell-based, single concentration, luminescence, 7a,25-OHC stimulation | shares compounds with EBI2 antag | 7a,25-OHC antagonism | inhibition, % at 5 µM | 2,400 tested, 29% active | AID 651997, 2013;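 active = inhibition of at least 50%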
EBI2 agonist = EBI2 agonist activity of antagonist hits, confirmation, counter-screen for EBI2 antagonist project, cell-based, single concentration, agonist mode, luminescence; shares compounds with EBI2 antag; activation, % at 5 µM; 2,400 tested, under 10 active; AID 652000, 2013; EBI2-expressing cells, 60 min; 0% vehicle, 100% 7α,25-dihydroxycholesterol control;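 active = activation of at least 50%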
bGal cs = E. coli beta-galactosidase enzyme inhibition, confirmation, counter-screen for EBI2 antagonist project, biochemical, luminescence, single concentration; shares compounds with EBI2 antag; purified beta-galactosidase, luminescent Galacton Star, 15 min; inhibition, % at 5 µM; 2,400 tested, 1% active; AID 652176, 2013;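 active = replicate-average signal at least 3 plate SD below neutral wells, shown as high inhibition, flagging enzyme-inhibiting false positives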;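 note: higher means stronger loss of beta-gal luminescence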
Numbers stand for hits; . = inactive; / = no result given.

SMILES	APJ agonist	CXCR6 block	CCR6 antagonist	APJ antagonist	EBI2 antag	EBI2 conf	EBI2 agonist	bGal cs
NNc1ccc2c(C(F)(F)F)cc(C(F)(F)F)nc2n1	.	.	.	.	.	/	/	/
COc1cc(/C=N/NS(=O)(=O)c2ccc(C)c([N+](=O)[O-])c2)ccc1O	.	.	.	.	.	/	/	/
CCCCN(C(=O)COC(=O)c1sccc1C)c1c(N)n(CCC)c(=O)[nH]c1=O	/	.	/	/	.	/	/	/
CSc1ccccc1NC(=O)C1(C)CCN1C(=O)Cc1ccc(-c2ccccc2)cc1 (stereo not given)	/	.	/	/	.	/	/	/
COc1ccc(C2OC(CCc3ccccc3)CC3=C2C(=O)OC(C)(C)O3)cc1 (stereo not given)	/	.	/	/	.	/	/	/
CC(=O)n1cc([C@H]2C=C(C(=O)N3CCN(Cc4ccccc4)CC3)O[C@@H](OCc3ccc(CO)cc3)C2)c2ccccc21	.	.	.	.	47	.	.	.
CC(Sc1nc2cc([N+](=O)[O-])ccc2n1-c1ccc(F)cc1)C(=O)NCc1ccc2c(c1)OCO2 (stereo not given)	.	.	.	.	54	.	.	.
COc1cc(C)ccc1S(=O)(=O)NC(=O)Cn1nnc(COc2ccc3c(c2)CCCC3)c1C	/	.	/	/	.	/	/	/
CCC1=C(NCc2ccccc2)COC1=O	/	.	/	/	.	/	/	/
COc1ccc(CN2CCC3CC2c2cc(-c4cccc(C)c4)ccc23)cc1 (stereo not given)	/	.	.	/	.	/	/	/
COc1ccc(NC(=S)Nc2cc(C(F)(F)F)ccc2F)cc1	.	.	.	.	43.4	.	.	.
CC(C)NC(=O)C1(C)CN(S(C)(=O)=O)CC(=O)N1Cc1cccs1 (stereo not given)	/	/	/	/	.	/	/	/
COc1cccc(C(=O)Nc2ccc(NC(=O)Cc3ccccc3)cc2)c1	.	.	.	.	66	.	.	.
Cc1ccc(NC(=O)c2ccc(NS(=O)(=O)c3c(C)noc3C)cc2)cc1C	.	.	.	.	48	.	.	.
COc1ccc(CCC(=O)NCCc2ccc(Cl)cc2)cc1	.	.	.	.	43	.	.	.
Cc1ccc(C(=O)CNc2ccc(Cl)cc2)cc1	.	53	71	102	57	76	.	.
COc1cccc(-c2cc(C(=O)N3CCN(S(=O)(=O)c4ccc(Br)cc4)CC3)[nH]n2)c1	.	.	.	.	57	.	.	.
Cc1ccc(/C=C/C(=O)c2ccc(N3CCOCC3)cc2)s1	.	.	.	.	65	.	.	.
COC(=O)c1cc(=O)n(Cc2ccc(F)cc2)c(=NCc2ccc(F)cc2)s1	.	.	.	.	.	/	/	/
COC(=O)C1CCN(C(=O)/C=C/c2ccc3c(c2)OCO3)CC1	.	.	.	.	57.4	.	.	.
CCCCn1c2ccccc2c2nnc(SCCN3CCCCC3)nc21	.	.	.	.	49	.	.	.
NC(=N\N=Cc1ccccc1)/C(N)=N/N=Cc1ccccc1	/	.	.	/	48	.	.	.
Cc1ccc(C)c(N2CCN(C(=O)c3ccc4nc(-c5ccco5)c(-c5ccco5)nc4c3)CC2)c1	.	.	.	.	44	.	.	.
CC(=O)c1c(C(C)=O)c(C)n(-c2cccc([N+](=O)[O-])c2)c1C	.	.	.	.	.	/	/	/
COc1cc(C2=CN(Cc3ccccc3)CCC2=O)cc(OC)c1OC	.	.	.	.	.	/	/	/
SMILES	APJ agonist	CXCR6 block	CCR6 antagonist	APJ antagonist	EBI2 antag	EBI2 conf	EBI2 agonist	bGal cs
COc1ccc(OCC(O)CN2CCC(CN3C(=O)c4cccc5cccc(c45)C3=O)CC2)cc1 (stereo not given)	.	.	.	.	44	.	.	.
CCCOc1ccc(C(=O)N2CCN(Cc3ccc4c(c3)OCO4)CC2)cc1	.	.	.	.	78	54	.	.
COc1cc(/C=C/C(=O)c2ccc(Cl)s2)cc(OC)c1O	.	.	.	.	45	.	.	.
O=C(Cn1nnc2c(sc3nc4c(c(-c5ccccc5)c32)CCC4)c1=O)c1ccccc1	.	.	.	.	29	.	.	.
CCc1nc2c(OCC(=O)c3ccc(Cl)cc3Cl)cccn2c1N(C=O)Cc1ccccc1	/	.	/	/	.	/	/	/
CCCCOC(=O)Nc1nnc(/C=C/c2ccc(OC)cc2)s1	.	.	.	.	55	.	.	.
CCc1ccc(NC(=O)C(C)OC(=O)c2cc(=O)[nH]c3ccc(S(=O)(=O)Nc4ccc(F)cc4)cc23)cc1 (stereo not given)	.	.	.	.	.	/	/	/
CCCCC(=O)NC(c1cccc([N+](=O)[O-])c1)c1c(OC(C)=O)ccc2ccccc12 (stereo not given)	.	.	.	.	39	.	.	.
O=C(COc1ccc(Cl)cc1)N1CCN(C(=O)c2ccccc2F)CC1	.	.	.	.	82	.	.	.
CCOC(=O)N1CCN(C(=O)c2cc3ccc(OC)cc3[nH]2)CC1	.	.	.	.	59	.	.	.
CN(C(=O)c1cccn(Cc2ccccc2)c1=O)c1ccccc1	.	.	.	.	.	/	/	/
CC(C)CC(NC(=O)C1CCCN1C(=O)OC(C)(C)C)C(=O)NCC(N)=O (stereo not given)	/	.	.	/	.	/	/	/
CC(=O)NC(=S)Nc1cccc2c(C)cc(C)nc12	.	.	.	.	.	/	/	/
C[C@@H]1CN([C@H](C)CO)C(=O)c2cc(Br)cnc2O[C@@H]1CN(C)C(=O)Cc1ccccc1	/	.	/	/	.	/	/	/
CN(C)C(=O)C[C@@H]1CC[C@@H](NC(=O)C2CCC2)[C@@H](CO)O1	/	/	/	/	.	/	/	/
O=C(CSc1ccc(Cl)cc1)Nc1ccccc1N1CCN(C(=O)c2ccccc2)CC1	.	.	.	.	76	67	.	.
COc1ccccc1Cn1c(/C=C/c2ccccc2)nc2ccccc21	.	.	.	.	.	/	/	/
CN(C(=O)c1ccc(=O)n(Cc2ccc(Cl)cc2)c1)c1ccccc1	.	.	.	.	56.0	.	.	.
